Test results from ChEMBL document CHEMBL5661979, “Pharmacological inhibition of BMK1 suppresses tumor growth through promyelocytic leukemia protein” (Cancer Cell, 2010).

How the values were obtained:
Format in all cases: subcellular
eIF-2-alpha kinase GCN2 = eIF-2-alpha kinase GCN2 (Homo sapiens, UniProt Q9P2K8); assay: Inhibition of GCN2 in human HeLa cells lysate pre incubated for 15 mins followed by ATP acyl phosphate probe addition and measured after 10 mins by LC-MS/MS analysis
[1] = target: MAP/microtubule affinity-regulating kinase 3 (Homo sapiens, UniProt P27448); assay: Inhibition of MARK3 in human HeLa cells lysate pre incubated for 15 mins followed by ATP acyl phosphate probe addition and measured after 10 mins by LC-MS/MS analysis
Chain of MAP/microtubule affinity-regulating kinase 3 (P27448 whole entry): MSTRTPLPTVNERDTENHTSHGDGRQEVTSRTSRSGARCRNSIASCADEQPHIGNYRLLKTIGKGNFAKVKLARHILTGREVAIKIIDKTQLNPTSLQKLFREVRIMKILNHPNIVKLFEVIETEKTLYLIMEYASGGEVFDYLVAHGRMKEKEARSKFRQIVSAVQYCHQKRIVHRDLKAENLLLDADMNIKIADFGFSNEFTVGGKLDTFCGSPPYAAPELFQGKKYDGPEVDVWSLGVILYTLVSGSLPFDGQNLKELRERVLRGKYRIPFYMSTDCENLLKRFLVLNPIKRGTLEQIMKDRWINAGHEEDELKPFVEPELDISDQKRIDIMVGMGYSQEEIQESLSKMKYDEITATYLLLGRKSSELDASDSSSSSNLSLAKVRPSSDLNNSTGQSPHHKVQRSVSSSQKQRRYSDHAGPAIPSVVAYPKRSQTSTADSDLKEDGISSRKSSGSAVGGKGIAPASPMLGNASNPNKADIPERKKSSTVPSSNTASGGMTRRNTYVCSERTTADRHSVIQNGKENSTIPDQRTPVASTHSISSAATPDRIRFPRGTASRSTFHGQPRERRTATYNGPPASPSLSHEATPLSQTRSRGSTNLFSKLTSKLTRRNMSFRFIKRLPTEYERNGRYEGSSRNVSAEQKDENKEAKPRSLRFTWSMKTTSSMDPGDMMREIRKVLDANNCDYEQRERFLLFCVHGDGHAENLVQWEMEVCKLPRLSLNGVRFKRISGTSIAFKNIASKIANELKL

[2] = target: Serine/threonine-protein kinase 16 (Homo sapiens, UniProt O75716); assay: Inhibition of MPSK1 in human HeLa cells lysate pre incubated for 15 mins followed by ATP acyl phosphate probe addition and measured after 10 mins by LC-MS/MS analysis
Chain of Serine/threonine-protein kinase 16 (O75716 whole entry): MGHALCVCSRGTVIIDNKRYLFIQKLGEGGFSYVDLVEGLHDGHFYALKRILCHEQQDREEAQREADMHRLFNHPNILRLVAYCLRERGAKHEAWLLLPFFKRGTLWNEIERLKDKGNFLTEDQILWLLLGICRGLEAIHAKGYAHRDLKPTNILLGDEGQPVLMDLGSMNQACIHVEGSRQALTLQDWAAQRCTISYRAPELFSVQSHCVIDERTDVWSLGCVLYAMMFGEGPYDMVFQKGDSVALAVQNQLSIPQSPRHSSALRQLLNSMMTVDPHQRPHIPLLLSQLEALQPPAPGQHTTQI

[3] = target: 5'-AMP-activated protein kinase catalytic subunit alpha-2 (Homo sapiens, UniProt P54646); assay: Inhibition of AMPKalpha2 in human HeLa cells lysate pre incubated for 15 mins followed by ADP acyl phosphate probe addition and measured after 10 mins by LC-MS/MS analysis
Chain of 5'-AMP-activated protein kinase catalytic subunit alpha-2 (P54646 whole entry, the tested form may be a part): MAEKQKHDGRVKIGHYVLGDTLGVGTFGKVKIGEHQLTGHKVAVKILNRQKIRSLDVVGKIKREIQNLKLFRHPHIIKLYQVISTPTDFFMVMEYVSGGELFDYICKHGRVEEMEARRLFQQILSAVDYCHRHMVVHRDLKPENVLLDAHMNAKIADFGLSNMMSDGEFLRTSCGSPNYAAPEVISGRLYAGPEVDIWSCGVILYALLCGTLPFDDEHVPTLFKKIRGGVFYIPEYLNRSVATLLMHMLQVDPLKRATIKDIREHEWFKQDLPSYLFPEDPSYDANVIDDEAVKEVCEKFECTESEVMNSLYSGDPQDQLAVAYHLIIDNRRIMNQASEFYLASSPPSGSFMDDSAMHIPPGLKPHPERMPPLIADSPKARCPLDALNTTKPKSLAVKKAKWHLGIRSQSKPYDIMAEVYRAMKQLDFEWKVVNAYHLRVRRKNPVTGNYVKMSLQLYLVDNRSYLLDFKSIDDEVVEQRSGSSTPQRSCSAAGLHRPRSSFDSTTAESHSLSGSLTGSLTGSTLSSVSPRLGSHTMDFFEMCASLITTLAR
Method in brief: (§1)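 HeLa cell lysates (5 mg/mL total protein) were preincubated with inhibitor at 0, 0.8, 2, 10 or 50 μM for 15 min. ATP or ADP acylphosphate probe was then added (5 μM final) for 10 min, and reactions were stopped with urea. Up to four fragment ions per kinase probe-peptide were quantified by targeted MS. % inhibition was taken relative to untreated lysate. Run in duplicate.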

[4] = target: Dual specificity mitogen-activated protein kinase kinase; MEK1/2 (Homo sapiens, UniProt P36507+Q02750); assay: Inhibition of MAP2K1/MAP2K2 in human HeLa cells lysate pre incubated for 15 mins followed by ADP acyl phosphate probe addition and measured after 10 mins by LC-MS/MS analysis
[5] = target: Dual specificity mitogen-activated protein kinase kinase 7 (Homo sapiens, UniProt O14733); assay: Inhibition of MAP2K7 in human HeLa cells lysate pre incubated for 15 mins followed by ADP acyl phosphate probe addition and measured after 10 mins by LC-MS/MS analysis
Chain of Dual specificity mitogen-activated protein kinase kinase 7 (O14733 whole entry): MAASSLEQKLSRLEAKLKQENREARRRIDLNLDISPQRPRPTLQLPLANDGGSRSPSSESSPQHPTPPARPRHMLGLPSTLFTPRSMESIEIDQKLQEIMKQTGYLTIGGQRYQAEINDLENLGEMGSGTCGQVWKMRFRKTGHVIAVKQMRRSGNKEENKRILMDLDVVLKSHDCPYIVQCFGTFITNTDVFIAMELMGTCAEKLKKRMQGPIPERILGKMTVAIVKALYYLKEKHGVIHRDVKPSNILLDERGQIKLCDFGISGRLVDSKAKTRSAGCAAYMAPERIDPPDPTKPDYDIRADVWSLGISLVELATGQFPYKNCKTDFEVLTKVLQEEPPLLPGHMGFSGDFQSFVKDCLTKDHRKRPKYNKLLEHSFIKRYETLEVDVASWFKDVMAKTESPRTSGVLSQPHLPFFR

Activated CDC42 kinase 1 = Activated CDC42 kinase 1 (Homo sapiens, UniProt Q07912); assay: Inhibition of ACK1 in human HeLa cells lysate at 50 uM pre incubated for 15 mins followed by ADP acyl phosphate probe addition and measured after 10 mins by LC-MS/MS analysis relative to control; conditions: time 25.0 min; method in brief: as §1
Chain of Activated CDC42 kinase 1 (Q07912 whole entry, looked up): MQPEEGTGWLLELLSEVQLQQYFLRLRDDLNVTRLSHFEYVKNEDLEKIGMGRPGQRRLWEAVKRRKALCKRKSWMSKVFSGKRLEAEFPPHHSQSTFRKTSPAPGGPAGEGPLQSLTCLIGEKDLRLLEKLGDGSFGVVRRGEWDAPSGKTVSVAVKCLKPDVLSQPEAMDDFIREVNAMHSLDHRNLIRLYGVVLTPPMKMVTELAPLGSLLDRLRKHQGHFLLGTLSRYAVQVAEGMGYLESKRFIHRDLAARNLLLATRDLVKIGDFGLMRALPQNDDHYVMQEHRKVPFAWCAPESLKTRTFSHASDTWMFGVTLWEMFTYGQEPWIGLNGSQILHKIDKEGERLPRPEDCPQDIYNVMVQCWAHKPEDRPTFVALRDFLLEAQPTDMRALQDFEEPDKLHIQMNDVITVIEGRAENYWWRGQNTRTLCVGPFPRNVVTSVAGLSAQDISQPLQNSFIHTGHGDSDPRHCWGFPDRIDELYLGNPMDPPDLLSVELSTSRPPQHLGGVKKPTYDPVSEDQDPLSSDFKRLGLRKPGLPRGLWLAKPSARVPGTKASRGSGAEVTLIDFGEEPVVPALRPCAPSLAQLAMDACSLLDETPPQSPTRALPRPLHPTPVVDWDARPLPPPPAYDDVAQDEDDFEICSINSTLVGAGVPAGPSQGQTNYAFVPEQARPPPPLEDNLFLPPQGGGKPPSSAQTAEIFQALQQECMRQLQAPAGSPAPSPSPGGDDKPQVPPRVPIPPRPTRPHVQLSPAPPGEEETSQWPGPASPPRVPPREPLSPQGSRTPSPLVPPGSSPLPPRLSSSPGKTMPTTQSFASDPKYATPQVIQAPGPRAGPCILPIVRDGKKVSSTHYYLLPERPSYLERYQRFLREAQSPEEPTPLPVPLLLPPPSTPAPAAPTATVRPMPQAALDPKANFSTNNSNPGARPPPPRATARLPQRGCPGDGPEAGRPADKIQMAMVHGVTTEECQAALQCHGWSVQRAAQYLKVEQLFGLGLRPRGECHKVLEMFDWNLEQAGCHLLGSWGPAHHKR

[6] = target: Phosphatidylinositol 4-kinase beta (Homo sapiens, UniProt Q9UBF8); assay: Inhibition of PIK4CB in human HeLa cells lysate at 50 uM pre incubated for 15 mins followed by ATP acyl phosphate probe addition and measured after 10 mins by LC-MS/MS analysis relative to control; conditions: time 25.0 min
Chain of Phosphatidylinositol 4-kinase beta (Q9UBF8 2-816 limits assumed): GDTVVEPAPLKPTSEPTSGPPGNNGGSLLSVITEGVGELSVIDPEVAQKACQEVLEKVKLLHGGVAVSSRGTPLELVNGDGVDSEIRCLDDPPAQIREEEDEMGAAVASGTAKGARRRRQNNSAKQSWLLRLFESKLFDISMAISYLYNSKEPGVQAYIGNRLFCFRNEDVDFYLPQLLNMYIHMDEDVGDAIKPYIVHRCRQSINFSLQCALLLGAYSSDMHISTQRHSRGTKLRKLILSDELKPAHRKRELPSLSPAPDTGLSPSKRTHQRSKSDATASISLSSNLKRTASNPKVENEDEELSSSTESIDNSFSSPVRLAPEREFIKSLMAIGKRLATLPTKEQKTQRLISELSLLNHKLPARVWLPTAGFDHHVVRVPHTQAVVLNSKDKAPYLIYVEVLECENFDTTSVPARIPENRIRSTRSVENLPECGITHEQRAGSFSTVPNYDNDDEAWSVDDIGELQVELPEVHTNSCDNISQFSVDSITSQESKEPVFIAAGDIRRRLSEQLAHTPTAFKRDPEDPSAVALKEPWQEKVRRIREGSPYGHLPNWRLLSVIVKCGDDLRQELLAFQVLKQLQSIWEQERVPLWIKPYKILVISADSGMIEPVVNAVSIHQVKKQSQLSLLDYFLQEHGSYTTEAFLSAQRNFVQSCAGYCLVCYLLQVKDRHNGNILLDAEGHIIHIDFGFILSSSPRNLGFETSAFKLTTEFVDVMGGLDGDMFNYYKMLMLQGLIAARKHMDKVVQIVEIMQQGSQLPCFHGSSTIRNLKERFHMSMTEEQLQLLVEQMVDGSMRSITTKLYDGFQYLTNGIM

[7] = target: T1, Serine/threonine-protein kinase Nek9 (Homo sapiens) (UniProt Q8TD19); assay: Inhibition of NEK9 in human HeLa cells lysate at 50 uM pre incubated for 15 mins followed by ATP acyl phosphate probe addition and measured after 10 mins by LC-MS/MS analysis relative to control; conditions: time 25.0 min
T1 sequence (whole entry): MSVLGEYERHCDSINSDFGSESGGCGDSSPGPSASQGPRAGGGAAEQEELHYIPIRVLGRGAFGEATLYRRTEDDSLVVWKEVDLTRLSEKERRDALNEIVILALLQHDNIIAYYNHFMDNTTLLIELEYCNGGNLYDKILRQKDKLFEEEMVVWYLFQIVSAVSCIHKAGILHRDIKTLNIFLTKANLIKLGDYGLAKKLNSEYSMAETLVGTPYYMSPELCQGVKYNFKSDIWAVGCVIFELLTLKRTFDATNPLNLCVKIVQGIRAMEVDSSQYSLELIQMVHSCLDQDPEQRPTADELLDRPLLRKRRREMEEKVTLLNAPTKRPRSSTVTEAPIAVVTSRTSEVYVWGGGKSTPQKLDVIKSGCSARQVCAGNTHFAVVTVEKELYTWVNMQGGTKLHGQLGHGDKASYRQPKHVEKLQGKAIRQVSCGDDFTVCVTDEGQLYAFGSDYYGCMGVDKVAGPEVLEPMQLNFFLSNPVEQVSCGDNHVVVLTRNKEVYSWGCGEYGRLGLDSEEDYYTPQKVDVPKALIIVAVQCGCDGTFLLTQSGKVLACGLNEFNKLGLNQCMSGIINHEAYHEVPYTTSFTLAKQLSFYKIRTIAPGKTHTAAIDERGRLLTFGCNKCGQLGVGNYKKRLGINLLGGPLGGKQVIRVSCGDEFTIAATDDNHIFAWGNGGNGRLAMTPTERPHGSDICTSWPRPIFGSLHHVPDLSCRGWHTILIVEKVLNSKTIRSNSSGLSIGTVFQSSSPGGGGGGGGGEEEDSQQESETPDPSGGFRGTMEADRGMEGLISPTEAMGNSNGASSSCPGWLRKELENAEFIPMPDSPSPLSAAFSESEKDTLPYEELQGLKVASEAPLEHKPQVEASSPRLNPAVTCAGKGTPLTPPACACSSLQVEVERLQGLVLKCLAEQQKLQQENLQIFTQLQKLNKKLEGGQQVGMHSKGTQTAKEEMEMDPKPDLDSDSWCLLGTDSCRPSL

[8] = target: T2, Serine/threonine-protein kinase Chk1 (Homo sapiens) (UniProt O14757); assay: Inhibition of CHK1 in human HeLa cells lysate at 10 uM pre incubated for 15 mins followed by ATP acyl phosphate probe addition and measured after 10 mins by LC-MS/MS analysis relative to control; conditions: time 25.0 min
T2 sequence (whole entry): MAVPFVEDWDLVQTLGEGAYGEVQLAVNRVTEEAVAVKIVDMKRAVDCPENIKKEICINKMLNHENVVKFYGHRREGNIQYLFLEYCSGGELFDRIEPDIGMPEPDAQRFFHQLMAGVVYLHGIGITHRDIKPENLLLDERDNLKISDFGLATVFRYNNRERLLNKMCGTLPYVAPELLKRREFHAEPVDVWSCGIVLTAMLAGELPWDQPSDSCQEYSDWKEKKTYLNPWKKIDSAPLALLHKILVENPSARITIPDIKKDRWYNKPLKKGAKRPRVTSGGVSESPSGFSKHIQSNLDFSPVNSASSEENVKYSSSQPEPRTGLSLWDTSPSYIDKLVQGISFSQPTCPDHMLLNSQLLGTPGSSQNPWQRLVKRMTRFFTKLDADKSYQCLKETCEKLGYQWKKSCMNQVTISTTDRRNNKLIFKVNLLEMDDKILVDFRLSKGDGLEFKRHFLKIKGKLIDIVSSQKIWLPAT

[9] = target: Calcium/calmodulin-dependent protein kinase type II subunit delta (Homo sapiens, UniProt Q13557); assay: Inhibition of CAMK2d in human HeLa cells lysate at 2 uM pre incubated for 15 mins followed by ATP acyl phosphate probe addition and measured after 10 mins by LC-MS/MS analysis relative to control; conditions: time 25.0 min
Chain of Calcium/calmodulin-dependent protein kinase type II subunit delta (Q13557 whole entry, the tested form may be a part): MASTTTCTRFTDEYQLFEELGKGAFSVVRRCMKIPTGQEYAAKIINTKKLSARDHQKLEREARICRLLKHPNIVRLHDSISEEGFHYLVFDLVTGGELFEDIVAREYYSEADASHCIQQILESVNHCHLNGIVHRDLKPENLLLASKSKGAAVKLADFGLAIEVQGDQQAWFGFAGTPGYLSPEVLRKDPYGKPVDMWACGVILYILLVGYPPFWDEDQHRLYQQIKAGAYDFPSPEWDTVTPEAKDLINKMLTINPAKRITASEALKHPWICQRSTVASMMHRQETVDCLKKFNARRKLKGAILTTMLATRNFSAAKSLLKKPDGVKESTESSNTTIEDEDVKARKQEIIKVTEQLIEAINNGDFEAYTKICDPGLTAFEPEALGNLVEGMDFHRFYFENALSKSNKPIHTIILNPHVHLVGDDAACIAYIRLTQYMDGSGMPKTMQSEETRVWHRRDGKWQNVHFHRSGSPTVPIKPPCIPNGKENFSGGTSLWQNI
Method in brief: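 KiNativ-type profiling in HeLa lysate (5 mg/mL total protein). Lysate preincubated 15 min with inhibitor at 50, 10, 2, 0.8 or 0 μM, then ATP or ADP acylphosphate probe added (5 μM final) for 10 min. Reaction stopped with urea and analysed by targeted MS, using up to four fragment ions per kinase peptide-probe conjugate. % inhibition calculated against untreated lysate. Duplicate reactions.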

SMILES: CCOc1cc(N2CCC(O)CC2)ccc1Nc1ncc2c(n1)N(C)c1ccccc1C(=O)N2C
- IC50 (eIF-2-alpha kinase GCN2): > 50 µM
- IC50 [1]: > 50 µM
- IC50 [2]: > 50 µM
- IC50 [3]: > 50 µM
- IC50 [4]: > 50 µM
- IC50 [5]: > 50 µM
- inhibition (Activated CDC42 kinase 1): 71.5%
- inhibition [6]: 52.2%
- inhibition [7]: -1.6%
- inhibition [8]: -9.9%
- inhibition [9]: -1.1%
